Test results published in ChEMBL document CHEMBL1138465, “N-aryl-oxazolidin-2-imine muscle selective androgen receptor modulators enhance potency through pharmacophore reorientation” (J Med Chem, 2009).
Values after ≈ are worked out from the molar mass of the structure shown.

How the values were obtained:
[1] = Aqueous solubility of the compound; type: physicochemical
[2] = target: T1, Androgen receptor (Homo sapiens, UniProt P10275); experiment: Displacement of [3H[DHT from androgen receptor endogenously expressed in human MDA-MB-453 cells; type: cell-based
T1 sequence (P10275 whole entry): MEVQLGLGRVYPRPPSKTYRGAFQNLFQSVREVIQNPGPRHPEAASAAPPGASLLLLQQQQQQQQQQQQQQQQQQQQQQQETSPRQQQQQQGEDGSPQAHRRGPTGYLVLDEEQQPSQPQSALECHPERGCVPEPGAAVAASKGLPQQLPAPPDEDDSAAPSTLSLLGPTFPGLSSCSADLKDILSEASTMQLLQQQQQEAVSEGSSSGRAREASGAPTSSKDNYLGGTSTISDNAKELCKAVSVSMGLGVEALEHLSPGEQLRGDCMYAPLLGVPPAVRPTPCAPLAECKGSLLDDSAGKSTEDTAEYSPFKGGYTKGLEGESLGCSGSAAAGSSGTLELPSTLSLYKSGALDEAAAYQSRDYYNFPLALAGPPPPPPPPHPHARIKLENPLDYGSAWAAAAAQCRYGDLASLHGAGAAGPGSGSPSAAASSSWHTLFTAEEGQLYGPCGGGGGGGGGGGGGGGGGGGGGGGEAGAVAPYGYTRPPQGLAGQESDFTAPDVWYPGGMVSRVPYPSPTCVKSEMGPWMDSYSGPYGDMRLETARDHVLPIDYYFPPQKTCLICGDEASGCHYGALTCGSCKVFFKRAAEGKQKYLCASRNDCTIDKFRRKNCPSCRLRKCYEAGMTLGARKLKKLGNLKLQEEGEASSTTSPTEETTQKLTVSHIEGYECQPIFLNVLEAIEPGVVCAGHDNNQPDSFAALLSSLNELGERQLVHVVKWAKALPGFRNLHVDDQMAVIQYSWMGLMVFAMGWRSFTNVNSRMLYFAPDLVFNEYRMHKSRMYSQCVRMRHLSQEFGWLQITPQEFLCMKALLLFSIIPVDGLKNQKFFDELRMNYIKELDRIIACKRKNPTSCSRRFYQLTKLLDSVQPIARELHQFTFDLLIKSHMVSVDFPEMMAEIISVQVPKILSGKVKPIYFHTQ

[3] = target: T2, Androgen receptor (Rattus norvegicus, UniProt P15207); experiment: Agonist activity at rat androgen receptor expressed in mouse skeletal muscle C2C12 cells assessed as transcriptional activation after 24 hrs by androgen-specific response element driven luciferase reporter gene assay; type: functional, cell-based
T2 sequence (P15207 whole entry): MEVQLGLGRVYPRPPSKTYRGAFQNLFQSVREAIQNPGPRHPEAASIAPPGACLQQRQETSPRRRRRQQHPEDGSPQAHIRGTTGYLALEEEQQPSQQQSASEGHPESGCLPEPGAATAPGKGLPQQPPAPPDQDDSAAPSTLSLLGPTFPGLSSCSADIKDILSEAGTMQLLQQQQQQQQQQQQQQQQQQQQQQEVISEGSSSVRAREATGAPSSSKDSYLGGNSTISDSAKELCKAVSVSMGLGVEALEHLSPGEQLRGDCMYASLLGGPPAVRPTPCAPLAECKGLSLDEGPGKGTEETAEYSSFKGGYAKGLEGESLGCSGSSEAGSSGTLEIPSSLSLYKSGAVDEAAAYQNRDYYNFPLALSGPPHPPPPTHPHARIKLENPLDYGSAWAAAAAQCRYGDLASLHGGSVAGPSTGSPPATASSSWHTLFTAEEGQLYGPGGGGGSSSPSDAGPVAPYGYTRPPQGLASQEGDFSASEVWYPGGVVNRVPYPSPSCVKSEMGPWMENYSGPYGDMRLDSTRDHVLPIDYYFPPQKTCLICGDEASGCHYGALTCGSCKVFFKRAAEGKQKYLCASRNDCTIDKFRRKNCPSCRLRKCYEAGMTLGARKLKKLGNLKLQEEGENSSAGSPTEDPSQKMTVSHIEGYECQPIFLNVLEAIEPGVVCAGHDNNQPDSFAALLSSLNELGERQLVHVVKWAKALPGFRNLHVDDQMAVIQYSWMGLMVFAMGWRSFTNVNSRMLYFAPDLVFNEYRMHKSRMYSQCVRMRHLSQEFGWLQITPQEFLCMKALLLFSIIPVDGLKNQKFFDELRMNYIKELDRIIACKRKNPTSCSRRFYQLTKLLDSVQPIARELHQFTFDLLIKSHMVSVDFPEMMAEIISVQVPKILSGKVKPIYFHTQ

[4] = target: T2, Androgen receptor; experiment: […] at rat AR expressed in mouse skeletal muscle C2C12 cells assessed as transcriptional activation after 24 hrs by androgen-specific response element driven luciferase reporter gene assay; type: functional, cell-based
[5] = target: T2, Androgen receptor; experiment: Intrinsic activity at rat androgen receptor expressed in mouse skeletal muscle C2C12 cells assessed as transcriptional activation after 24 hrs by androgen-specific response element driven luciferase reporter gene assay relative to control; type: cell-based
[6] = test system: Rattus norvegicus; experiment: Anabolic activity in sc dosed castrated male Harlan Sprague-Dawley rat assessed as intact growth of Levator ani muscle after 14 days; type: functional; conditions: 336 h
[7] = test system: Rattus norvegicus; experiment: Anabolic activity in castrated male Harlan Sprague-Dawley rat assessed as intact growth of prostate at 0.001 mg/kg, po after 14 days; type: functional, Prostate gland
[8] = test system: Rattus norvegicus; experiment: Anabolic activity in castrated male Harlan Sprague-Dawley rat assessed as intact growth of Levator ani muscle at 0.01 mg/kg, po after 14 days; type: functional
[9] = test system: Rattus norvegicus; experiment: Anabolic activity in sc dosed castrated male Harlan Sprague-Dawley rat assessed as intact growth of prostate after 14 days; type: functional; conditions: Prostate gland, 336 h
[10] = test system: Rattus norvegicus; experiment: Anabolic activity in po dosed castrated male Harlan Sprague-Dawley rat assessed as intact growth of prostate after 14 days; type: functional; conditions: Prostate gland, 336 h
[11] = test system: Rattus norvegicus; experiment: Anabolic activity in castrated male Harlan Sprague-Dawley rat assessed as intact growth of prostate at 0.0001 mg/kg, po after 14 days; type: functional, Prostate gland
[12] = test system: Rattus norvegicus; experiment: Anabolic activity in castrated male Harlan Sprague-Dawley rat assessed as intact growth of Levator ani muscle at 0.1 mg/kg, po after 14 days; type: functional
[13] = test system: Rattus norvegicus; experiment: Anabolic activity in castrated male Harlan Sprague-Dawley rat assessed as intact growth of prostate at 0.1 mg/kg, po after 14 days; type: functional, Prostate gland
[14] = test system: Rattus norvegicus; experiment: Anabolic activity in po dosed castrated male Harlan Sprague-Dawley rat assessed as intact growth of Levator ani muscle after 14 days; type: functional; conditions: 336 h
[15] = test system: Rattus norvegicus; experiment: Anabolic activity in castrated male Harlan Sprague-Dawley rat assessed as intact growth of Levator ani muscle at 0.03 mg/kg, po after 14 days; type: functional
[16] = test system: Rattus norvegicus; experiment: Anabolic activity in castrated male Harlan Sprague-Dawley rat assessed as intact growth of prostate at 0.03 mg/kg, po after 14 days; type: functional, Prostate gland
[17] = test system: Rattus norvegicus; experiment: Anabolic activity in castrated male Harlan Sprague-Dawley rat assessed as intact growth of Levator ani muscle at 0.3 mg/kg, po after 14 days; type: functional
[18] = test system: Rattus norvegicus; experiment: Anabolic activity in castrated male Harlan Sprague-Dawley rat assessed as intact growth of prostate at 0.01 mg/kg, po after 14 days; type: functional, Prostate gland
[19] = AUC in rat at 5 mg/kg, po; type: ADME, organism-based; parameters: dose 5 mg/kg, route oral; conditions: plasma
[20] = test system: Rattus norvegicus; experiment: Anabolic activity in castrated male Harlan Sprague-Dawley rat assessed as intact growth of Levator ani muscle at 0.00001 mg/kg, po after 14 days; type: functional; conditions: dose 1e-05 mg/kg
[21] = test system: Rattus norvegicus; experiment: Anabolic activity in castrated male Harlan Sprague-Dawley rat assessed as intact growth of Levator ani muscle at 0.001 mg/kg, po after 14 days; type: functional
[22] = test system: Rattus norvegicus; experiment: Anabolic activity in castrated male Harlan Sprague-Dawley rat assessed as intact growth of prostate at 0.00001 mg/kg, po after 14 days; type: functional, Prostate gland; conditions: dose 1e-05 mg/kg
[23] = Chemical stability in 0.1N HCl assessed as drug remaining after 24 hrs; type: physicochemical; conditions: read-out: Stability
Summary of the method: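 Compound held in solution in 0.1 N HCl at 37 °C for 24 h, used as a model of gut pH; the percentage of intact compound remaining at 24 h was the read-out.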

[24] = test system: Rattus norvegicus; experiment: Anabolic activity in castrated male Harlan Sprague-Dawley rat assessed as intact growth of Levator ani muscle at 0.0001 mg/kg, po after 14 days; type: functional
[25] = test system: Rattus norvegicus; experiment: Anabolic activity in castrated male Harlan Sprague-Dawley rat assessed as intact growth of prostate at 0.3 mg/kg, po after 14 days; type: functional, Prostate gland

Row | SMILES | Ki [2] [nM] | EC50 [3] [nM] | further results
1 | Cc1c(N2C(=O)[C@@H]3[C@H](O)CCN3C2=O)ccc(C#N)c1Cl |  |  | solubility [1]: 19 µg/mL (≈ 62.1 µM)
2 | Cc1c(N2C[C@@H]3[C@H](O)CCN3C2=O)ccc(C#N)c1Cl | 6 | 6.4 | 
3 | CC[C@H]1[C@@H]2[C@@H](O)CCN2C(=O)N1c1ccc(C#N)c(Cl)c1C |  | 1.8 | 
4 | Cc1c(N2C(NC#N)N3CC[C@H](O)[C@H]3[C@@H]2C)ccc(C#N)c1Cl (stereo partly specified) | 17 | 1110 | 
5 | Cc1c(/N=C2\NC[C@@H]3[C@H](O)CCN23)ccc(C#N)c1Cl | 10 |  | EC50 [4]: 1800 nM
6 | Cc1c(/N=C2\N(C(N)=O)C[C@@H]3[C@H](O)CCN23)ccc(C#N)c1Cl | 19 |  | EC50 [5]: Active
7 | Cc1c(/N=C2\O[C@@H](C(F)(F)F)[C@@H]3[C@@H](O)CCN23)ccc(C#N)c1Cl | 0.3 | 0.2 | ED50 [6]: 0.21 mg/kg; Activity [7]: 9.5%; Activity [8]: 109.3%; ED50 [9]: 0.42 mg/kg; ED50 [10]: 0.0143 mg/kg; Activity [11]: 3.6%; Activity [12]: 100.5%; Activity [13]: 103%; ED50 [14]: 0.0009 mg/kg; Activity [15]: 103.5%; Activity [16]: 72.9%; Activity [17]: 103.9%; Activity [18]: 38.8%; AUC [19]: 5.8 µM·h; Activity [20]: 21%; Activity [21]: 59%; Activity [22]: 2.6%; remaining at 24 h [23]: 0.41%; Activity [24]: 25%; Activity [25]: 104.5%
8 | Cc1c(/N=C2\O[C@H](C(F)(F)F)[C@@H]3[C@@H](O)CCN23)ccc(C#N)c1Cl | 0.2 | 19 | 
9 | Cc1c(/N=C2\O[C@@H](C(F)(F)F)[C@@H]3[C@H](O)CCN23)ccc(C#N)c1Cl | 0.3 | 1.4 | 
10 | Cc1c(/N=C2\OC[C@@H]3[C@H](O)CCN23)ccc(C#N)c1Cl | 0.8 | 4.8 | 
11 | Cc1c(/N=C2\N(C)C[C@@H]3[C@H](O)CCN23)ccc(C#N)c1Cl | 1.9 | 44 | 
12 | Cc1c(/N=C2\OC[C@@H]3[C@@H](O)CCN23)ccc(C#N)c1Cl | 0.3 | 14 | 
13 | Cc1c(/N=C2\O[C@H](C(F)(F)F)[C@@H]3[C@H](O)CCN23)ccc(C#N)c1Cl | 2.3 | 1.1 | 
14 | Cc1c(/N=C2\OC(C(C)C)[C@@H]3[C@H](O)CCN23)ccc(C#N)c1Cl (single isomer, unassigned) | 0.7 | 3.7 | 
